The results in this text go back to ChEMBL document CHEMBL2311257, “Synthesis and antioxidant activity of thymol and carvacrol based Schiff bases” (Bioorg Med Chem Lett, 2013).

Holding throughout (assay type): functional
The test system of test [1] is Radical scavenging activity. Briefly: Antioxidant activity assessed as DPPH radical scavenging activity in ethanol solution at 50 ug/mL. Put shortly:
(§1)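 Compound dissolved in ethanol, then ethanolic DPPH added. Incubated 30 min in the dark. DPPH decrease read as absorbance at 517 nm against an ethanol blank, with ascorbic acid as reference. % activity = [(A0 − Ai)/A0] × 100, where A0 is absorbance without compound and Ai with compound. IC50 taken from activity across concentrations.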
On the technique in general: The DPPH test is a chemical assay of radical scavenging.

Test [2] has as its system Radical scavenging activity. The test can be described thus: Antioxidant activity assessed as DPPH radical scavenging activity in ethanol solution at 25 ug/mL. Put shortly: as §1
Test [3] has as its system Radical scavenging activity. The test can be described thus: Antioxidant activity assessed as DPPH radical scavenging activity in chloroform solution at 50 ug/mL.
In test [4] the test system is Radical scavenging activity. Briefly: Antioxidant activity assessed as DPPH radical scavenging activity in ethanol solution at 100 ug/mL. Put shortly: as §1
Test [5] concerns Radical scavenging activity. The test can be described thus: Antioxidant activity assessed as DPPH radical scavenging activity in chloroform solution at 25 ug/mL.
Test [6] relates to Radical scavenging activity. The test can be described thus: Antioxidant activity assessed as DPPH radical scavenging activity in ethanol solution. Put shortly:
as §1

The test system of test [7] is Radical scavenging activity. Briefly: Antioxidant activity assessed as DPPH radical scavenging activity in chloroform solution at 5 ug/mL.
In test [8] the test system is Radical scavenging activity. Briefly: Antioxidant activity assessed as DPPH radical scavenging activity in chloroform solution.
Test [9] deals with Radical scavenging activity. Briefly: Antioxidant activity assessed as DPPH radical scavenging activity in chloroform solution at 100 ug/mL.
Test [10] has as its system Radical scavenging activity. Briefly: Antioxidant activity assessed as DPPH radical scavenging activity in ethanol solution at 10 ug/mL. In a few lines:
as §1

The subject of test [11] is Radical scavenging activity. Briefly: Antioxidant activity assessed as DPPH radical scavenging activity in chloroform solution at 10 ug/mL.
The test system of test [12] is Radical scavenging activity. The test can be described thus: Antioxidant activity assessed as DPPH radical scavenging activity in ethanol solution at 5 ug/mL. Put shortly:
as §1

Test [13] can be described thus: Antioxidant activity assessed as ABTS radical scavenging activity at 5 ug/mL. Put shortly:
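ABTS radical cation solution diluted in ethanol to an absorbance of 0.7–0.9 at 734 nm, 30 °C. Equal volume added to ethanolic compound solution (5 µg/mL). Absorbance read after 1 min and converted to percent inhibition.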

The structures appear in SMILES notation. Values after ≈ are worked out from the molar mass of the structure shown. Active and inactive are the calls of the source. The rule behind the calls is not given here.

As for `Cc1cc(/N=C/c2cc(Br)cc(Br)c2O)c(C(C)C)cc1O`, the Activity stood at 79.3% in test [1]; 72% in test [2]; 77.4% in test [3]; 90.8% in test [4]; 65.8% in test [5]; 28.1% in [7]. Moreover, the Activity is 88.5% in test [9], 47.3% in test [10], 44.4% in test [11] and 31.5% in test [12]. Moreover, the IC50 turned out to be 11.97 µg/mL (≈ 28 µM) in test [6] and 18.73 µg/mL (≈ 43.9 µM) in test [8]. The outcome in [13] was Active.
Consider `COc1ccc(/C=N/c2cc(C)c(O)cc2C(C)C)cc1OC`, for which the Activity in [1] turned out to be 75.5%; in test [2], 67.5%; in [3], 82.3%; in test [4], 87.8%; in [5], 64.2%; in test [7], 25.4%. For the same compound, the Activity in test [9] was 89.8%; in [10], 44.1%; in test [11] it was 43%; in [12], 29.1%. The figures for the 50% inhibitory concentration (IC50) in test [6] and in [8] were 18.12 µg/mL (≈ 57.8 µM) and 20.1 µg/mL (≈ 64.1 µM), respectively. For the same compound, in test [13], the outcome was Active.
Regarding `COc1cc(/C=N/c2cc(C(C)C)c(O)cc2C)cc(OC)c1OC`, the Activity in test [1] came to 73.3%; in test [2], 65.4%; in test [3], 82.9%; in test [4], 83.1%; in test [5], 68.2%; in test [7], 20.7%. Moreover, the Activity is 89.9% in test [9], 41.6% in [10], 39.8% in test [11] and 26% in [12]. The IC50 came out at 22.96 µg/mL (≈ 66.9 µM) in test [6] and 22.03 µg/mL (≈ 64.1 µM) in test [8]. In addition, the outcome in test [13] was Active.
Regarding `COc1cc(/C=N/c2cc(C(C)(C)C)c(O)cc2C)cc(OC)c1`, the Activity came to 76.9% in test [1]; 66.1% in test [2]; 86.6% in test [3]; 80.4% in test [4]; 67.9% in test [5]; 27% in test [7]. Also, the Activity in [9] was 89.5%; in test [10], 43.8%; in test [11] it was 36.8%; in test [12], 26.3%. The IC50 was 20.2 µg/mL (≈ 61.7 µM) in [6] and 19.62 µg/mL (≈ 59.9 µM) in test [8]. In test [13], the result was Active.
Turning to `COc1cc(/C=N/c2cc(C)c(O)cc2C(C)C)cc(OC)c1OC`, the Activity in [1] came to 76.5%; in [2] it was 66.1%; in test [3], 75.7%; in test [4], 87.4%; in test [5], 64.2%; in [7], 19.7%. Moreover, the Activity in [9] turned out to be 88%; in test [10] it was 45.7%; in [11], 41.8%; in test [12], 26.4%. Besides, the figures for the IC50 in [6] and in [8] were 19.05 µg/mL (≈ 55.5 µM) and 25.2 µg/mL (≈ 73.4 µM), respectively. In addition, in [13], the result was Active.
Consider `COc1cc(/C=N/c2cc(C(C)(C)C)c(O)cc2C)cc(OC)c1OC`, for which the Activity in test [1] was found to be 81%; in test [2], 65.4%; in [3], 81.7%; in [4], 84.4%; in [5], 75.8%; in [7], 17.3%. The Activity in test [9] stood at 91.8%; in test [10], 44.9%; in [11], 45.2%; in test [12], 25.9%. Also, the figures for the IC50 in test [6] and in [8] were 18.79 µg/mL (≈ 52.6 µM) and 18.6 µg/mL (≈ 52 µM), respectively. The result in test [13] was Active.
For the compound `COc1ccc(/C=N/c2cc(C(C)(C)C)c(O)cc2C)cc1OC`, the Activity in test [1] is 81.9%; in [2], 62.2%; in test [3], 82.1%; in test [4] it was 90%; in test [5], 72%; in test [7], 22.6%. The Activity in test [9] was determined as 87.1%; in [10], 49%; in test [11] it was 35.3%; in [12], 27.4%. Further, the IC50 was found to be 17.03 µg/mL (≈ 52 µM) in [6] and 22.05 µg/mL (≈ 67.3 µM) in test [8]. Further, the outcome in test [13] was Active.
Regarding `Cc1cc(/N=C/c2ccccc2O)c(C(C)C)cc1O`, the Activity came out at 79.9% in test [1]; 70.6% in [2]; 86.1% in test [3]; 89.3% in test [4]; 65.1% in test [5]; 32.6% in [7]. Further, the Activity was determined as 90.4% in [9], 46.8% in test [10], 40.8% in test [11] and 33% in [12]. The IC50 in [6] amounted to 11.61 µg/mL (≈ 43.1 µM); in test [8], 16.09 µg/mL (≈ 59.7 µM). In addition, the outcome in test [13] was Active.
For the compound `COc1ccc(/C=N/c2cc(C)c(O)cc2C(C)C)cc1`, the Activity is 78.9% in [1]; 69.2% in [2]; 78.4% in test [3]; 89.5% in test [4]; 67.1% in [5]; 34.2% in [7]. The Activity in test [9] amounted to 88.7%; in test [10], 47.5%; in test [11] it was 41%; in test [12], 30.9%. The figures for the IC50 in [6] and in test [8] were 13.5 µg/mL (≈ 47.6 µM) and 16.24 µg/mL (≈ 57.3 µM), respectively. The outcome in [13] was Active.
Take `CCCc1ccc(/C=N/c2cc(C)c(O)cc2C(C)C)cc1`: the Activity in [1] is 76.6%; in test [2], 63.9%; in [4], 84.7%; in test [10] it was 44.6%; in test [12], 23.9%. Moreover, the IC50 in [6] came out at 22.03 µg/mL (≈ 74.6 µM).
Regarding `Cc1ccc(/C=N/c2cc(C(C)(C)C)c(O)cc2C)cc1`, the Activity came out at 69.6% in test [1]; 57.7% in [2]; 75.7% in test [4]; 48.4% in [10]; 27.2% in [12]. Besides, in [6], the IC50 came to 24.32 µg/mL (≈ 86.4 µM).
For the compound `Cc1cc(O)c(C(C)C)cc1/N=C/c1ccc([N+](=O)[O-])cc1`, the Activity was found to be 50.9% in test [1]; 36.2% in test [2]; 65.3% in test [4]; 17.6% in test [10]; 10.3% in test [12]. Further, the IC50 in [6] was found to be 63.03 µg/mL (≈ 211 µM).
As to `Cc1cc(O)c(C(C)(C)C)cc1/N=C/c1ccc(C(C)C)cc1`, the Activity in test [1] amounted to 74%; in [2], 64%; in test [4], 86.4%; in [10], 45.9%; in test [12], 28.7%. In addition, the 50% inhibitory concentration (IC50) in test [6] worked out at 19.42 µg/mL (≈ 62.8 µM).
As for `Cc1cc(/N=C/c2ccc(Cl)cc2)c(C(C)C)cc1O`, the Activity in test [1] stood at 68%; in test [2], 59.6%; in [4], 75.6%; in test [10], 47.3%; in test [12], 27.8%. For the same compound, in test [6], the IC50 worked out at 24.29 µg/mL (≈ 84.4 µM).
Turning to `O=C1O[C@H]([C@@H](O)CO)C(O)=C1O` [ASCORBIC ACID], the Activity in test [1] was found to be 94.4%; in test [2], 85%; in test [4], 95.6%; in [10], 45%; in test [12], 18.9%. Further, the IC50 in test [6] amounted to 11.66 µg/mL (≈ 66.2 µM).
Regarding `Cc1cc(O)c(C(C)(C)C)cc1/N=C/c1ccccn1`, the Activity in [1] is 80.7%; in test [2], 61%; in [4], 91.7%; in test [10], 44.7%; in [12], 22.4%. Moreover, the concentration for half-maximal inhibition (IC50) in test [6] amounted to 22.27 µg/mL (≈ 83 µM).
As for `Cc1cc(/N=C/c2ccc(C(C)C)cc2)c(C(C)C)cc1O`, the Activity came out at 72.4% in test [1]; 61.7% in test [2]; 78% in [4]; 49.5% in [10]; 25.8% in test [12]. Moreover, the half-inhibitory concentration (IC50) in test [6] came out at 21.08 µg/mL (≈ 71.4 µM).
For the compound `Cc1cc(/N=C/c2ccc([N+](=O)[O-])cc2)c(C(C)C)cc1O`, the Activity in test [1] turned out to be 55.8%; in [2], 43%; in test [4] it was 68.6%; in [10], 32%; in test [12], 17.1%. Moreover, the IC50 in [6] was determined as 51.92 µg/mL (≈ 174 µM).
On to `Cc1cc(O)c(C(C)C)cc1/N=C/c1cccnc1`, for which the Activity in [1] stood at 68.2%; in test [2], 48%; in [4], 79%; in [10] it was 38.9%; in test [12], 16.5%. Moreover, the IC50 in test [6] came out at 37.8 µg/mL (≈ 149 µM).
As for `Cc1cc(O)c(C(C)C)cc1/N=C/c1ccc2c(c1)OCO2`, the Activity in test [1] is 82.5%; in test [2], 74.5%; in test [4] it was 89.5%; in test [10], 48%; in [12], 27.3%. The IC50 in [6] worked out at 11.95 µg/mL (≈ 40.2 µM).

A word on the IC50: it is the concentration that inhibits the measured activity by half.
